Test results from PMC3063097 (Angewandte Chemie (International ed. in English), 2010).
pKi: −log10 of the molar value.

How the values were obtained:
Format in all cases: biochemical
[1] = system: skeletal muscle myosin II; experiment: in vitro ATPase assay myosin II
PLK1 = experiment: in vitro kinase assay PLK1; settings: at 100 μM
Casein kinase II = experiment: in vitro kinase assay Casein kinase II; settings: at 100 μM
myosin VI = experiment: in vitro ATPase assay myosin VI; settings: at 50 μM
p42 MAP kinase = experiment: in vitro kinase assay p42 MAP kinase; settings: at 100 μM
Abl kinase = experiment: in vitro kinase assay Abl kinase; settings: at 100 μM
Aurora kinase = experiment: in vitro kinase assay Aurora kinase; settings: at 100 μM
[2] = biological target: single ATPase motor domain of chicken Myosin Va (Gallus gallus, UniProt Q02440); experiment: enzyme-coupled steady-state actin-activated ATPase assay, single-headed myosin V
CHK1 = experiment: in vitro kinase assay CHK1; settings: at 100 μM
actomyosin V-ADP = actomyosin V-ADP (Gallus gallus, UniProt Q02440); experiment: MANT-ADP release from actomyosin V
Summary of the method: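 Transient-kinetic measurement of MANT-ADP release from a preformed actomyosin V–ADP complex, using the fluorescent nucleotide analog. Release amplitudes are normalized and plotted against test compound concentration. Affinity comes from the best fit of that concentration dependence of the amplitudes.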

myosin V = experiment: single MANT-ATP turnover measurements, myosin V without actin; settings: absence of actin; data not shown

| inhibition of ATPase activity ([1]; positive control, concentration not given) | inhibition of kinase (PLK1) | inhibition of kinase (Casein kinase II) | inhibition of ATPase activity (myosin VI) | inhibition of kinase (p42 MAP kinase) | inhibition of kinase (Abl kinase) | inhibition of kinase (Aurora kinase) | mode of inhibition (effect on kcat and apparent KM for actin) ([2]; 12 μM MyoVin-1, various concentrations of actin) | increase in KI in presence of 0.1% triton X ([2]; 0.1% triton X in assay buffer vs without) | pKi ([2]; single-headed myosin V, steady-state actin-activated ATP hydrolysis) | inhibition of kinase (CHK1) | effect on ADP release (actomyosin V-ADP; actomyosin-ADP prepared by equilibrating actomyosin and ADP, data not shown) | inhibition of ATPase activity ([1]; at 50 μM) | effect on ATP binding and rate-limiting Pi release (myosin V) | Compound | effect on ADP release (actomyosin V-ADP; actomyosin V-ADP prepared by mixing with ATP) |
| --- | --- | --- | --- | --- | --- | --- | --- | --- | --- | --- | --- | --- | --- | --- | --- |
| significantly inhibited | – | – | – | – | – | – | – | – | – | – | – | – | – | Cc1ccc2c(c1)C(=O)C1(O)CCN(c3ccccc3)C1=N2 (stereo not drawn) [blebbistatin, reference compound] | – |
| – | 5–10% | 5–10% | not observed any measurable inhibition | 5–10% | 5–10% | 5–10% | uncompetitive inhibition | ~ 1.25 fold | ~5.22 | 5–10% | unaffected | not observed any measurable inhibition | unaffected | O=C(O)c1cccc(SCc2cccc(Nc3ncc4c(-c5ccc(N6CCOCC6)cc5)[nH]nc4n3)c2)c1 [Compound 8] | lowers the amplitude, but not the rate constant of ADP release |
